Assay results collected from several papers.
Protocols differ between the studies behind these lines.
Target: Sodium-dependent serotonin transporter (SLC6A4, Homo sapiens, UniProt P31645)

CCn1c(-c2nc3cc(C(=O)N4CCC[C@@H](N)C4)cc(OC)c3n2C)cc2cccnc21 — IC50 (transporter uptake): 39.8 µM
CCCOC(=O)[C@@]12C[C@@H]1[C@@H](n1cnc3c(NC)nc(C#Cc4ccc(Cl)s4)nc31)[C@H](O)[C@@H]2O — Ki (ligand displacement; radioligand; cell membranes): > 10 µM
CC(=O)N1C[C@H](CCN2CCC(c3c[nH]c4cc(Cl)ccc34)CC2)c2ccccc21 — IC50 (ligand displacement; radioligand; cell membranes): 0.36 µM
CCN(CC)c1ccc(C2Nc3ccc(C(=O)c4ccccc4)cc3NC3=C2C(=O)CC(C)(C)C3)cc1 (stereo not shown) — Ki (cell-free assay; radioligand): > 10 µM
CNc1nc2cc(OCCCCN3CCC(c4cccc(Cl)c4Cl)CC3)ccc2s1 — Ki (ligand displacement; radioligand): 0.062 µM
CCCCN1CCC(COC(=O)c2ccc(N)c(OCF)c2)CC1 — Ki (cell-free assay; radioligand): > 10 µM
Cc1ccc2cccc(N3CCN(CCCCOc4ccc5sc(C(C)C)nc5c4)CC3)c2n1 — Ki (ligand displacement; radioligand): 0.48 µM
CCn1c(-c2nc3ccc(C(=O)N4CCCC(N)C4)cc3n2C)cc2ccccc21 (stereo not shown) — IC50 (transporter uptake): 20 µM
CCC(C)C(=O)[C@]12C(=O)[C@](CC=C(C)C)(C[C@H](CC=C(C)C)[C@@]1(C)CCC=C(C)C)C(=O)C(CC=C(C)C)=C2O (stereo partly shown) — Ki (ligand displacement; radioligand; cell membranes): 34 µM
CC(C)c1nc2cc(OCCCCN3CCN(c4cccc5c4OCCO5)CC3)ccc2s1 — Ki (ligand displacement; radioligand): 0.33 µM
